Assay results gathered from unrelated publications.
Each line is one published result; the experiments were not run side by side.
ABL1 Y253F phosphorylated: Tyrosine-protein kinase ABL1, phosphorylated (ABL1, Homo sapiens, UniProt P00519, Y253F)
ABL1 T315I phosphorylated: Tyrosine-protein kinase ABL1, phosphorylated (ABL1, Homo sapiens, UniProt P00519, T315I)
ABL1 H396P phosphorylated: Tyrosine-protein kinase ABL1, phosphorylated (ABL1, Homo sapiens, UniProt P00519, H396P)
ABL1 H396P non-phosphorylated: Tyrosine-protein kinase ABL1, non-phosphorylated (ABL1, Homo sapiens, UniProt P00519, H396P)

`Nc1ncc2c(n1)-c1c([nH]c3ccc(C#CC4CC4)cc13)CCCC2` gave a remaining binding of 88% (Tyrosine-protein kinase ABL1, phosphorylated (ABL1, Homo sapiens, UniProt P00519, F317L); binding, competition with immobilised ligand; 1 µM).
`COc1cnc(Nc2cccc(S(N)(=O)=O)c2)nc1N1CCN(c2ccccc2)C(=O)C1` gave a remaining binding of 83% (Tyrosine-protein kinase ABL1, non-phosphorylated (ABL1, Homo sapiens, UniProt P00519, T315I); binding, competition with immobilised ligand; 1 µM).
`O=C(c1ccc(Nc2ncc(Cl)c(-c3ccc(Cl)s3)n2)cc1)N1CCC(N2CCCC2)CC1` has a remaining binding of 5% (ABL1 Y253F phosphorylated; binding, competition with immobilised ligand; 1 µM).
With `N[C@H]1CCN(c2nccc(-c3cnn4ncccc34)n2)C1` the remaining binding was 98% (Tyrosine-protein kinase ABL1 (ABL1, Homo sapiens, UniProt P00519, E255K); binding; 1 µM).
`CNC(=O)Nc1ccc2c(c1)[C@@]1(CC2)OC(=O)N(CC(=O)N(Cc2ccc(F)cc2)[C@@H](C)C(F)(F)F)C1=O` gave a remaining binding of 87% (ABL1 T315I phosphorylated; cell-free assay, competition with immobilised ligand; 1 µM).
With `CCN1CCN(Cc2ccc(C(=O)Nc3ccc(C)c(Oc4ccc5c(c4)CC(=O)N5)c3)cc2C(F)(F)F)CC1` the remaining binding was 1% (Tyrosine-protein kinase ABL1, non-phosphorylated (ABL1, Homo sapiens, UniProt P00519, F317I); binding, competition with immobilised ligand; 1 µM).
The remaining binding of `C[C@@H](c1ccc(-n2cnc3c(N)ncnc32)cc1)N1CCc2nn(C)c(Cc3ccccc3)c2C1=O` is reported as 79% (ABL1 H396P phosphorylated; binding, competition with immobilised ligand; 0.1 µM).
`COc1ccnn2ncc(-c3ccnc(N(C)C)n3)c12` has a remaining binding of 79% (Tyrosine-protein kinase ABL1 (ABL1, Homo sapiens, UniProt P00519, Y253F); binding; 1 µM).
The remaining binding of `CN([C@@H]1CCc2c(CC(=O)O)c3ccccc3n2C1)S(=O)(=O)c1ccc(F)cc1` is reported as 100% (ABL1 H396P non-phosphorylated; cell-free assay, competition with immobilised ligand; 1 µM).
The remaining binding of `CN(C)c1nccc(-c2cnn3ncccc23)n1` is reported as 96% (Tyrosine-protein kinase ABL1, phosphorylated (ABL1, Homo sapiens, UniProt P00519); binding; 1 µM).
For `O=C(NCCCN1CCOCC1)c1ccc(Nc2ncc(Cl)c(-c3ccc(Cl)s3)n2)cc1`, the remaining binding was 38% (ABL1 Y253F phosphorylated; binding, competition with immobilised ligand; 1 µM).
With `C=CC(=O)N1CCC(C(=O)NCC(=O)N2CCN(c3nc(-c4cnc(N)nc4C(F)F)nc(N4CCOCC4)n3)CC2)CC1` the remaining binding was 82% (ABL1 T315I phosphorylated; binding, competition with immobilised ligand; 1 µM).
`O=C(c1ccc(Nc2nccc(-c3cc4ccccc4s3)n2)cc1)N1CCC(N2CCCC2)CC1` has a remaining binding of 6.2% (ABL1 Y253F phosphorylated; binding, competition with immobilised ligand; 1 µM).
For `O=C(NCC1CCOCC1)c1n[nH]cc1NC(=O)c1c(F)cccc1F`, the remaining binding was 88% (Tyrosine-protein kinase ABL1, non-phosphorylated (ABL1, Homo sapiens, UniProt P00519); binding, competition with immobilised ligand; 1 µM).
The remaining binding of `CC(=O)c1c(NS(C)(=O)=O)c2cc(-c3ccc(Cl)cc3)c(-c3ccc(Cl)cc3Cl)nc2n(C)c1=O` is reported as 93% (ABL1 T315I phosphorylated; cell-free assay, competition with immobilised ligand; 1 µM).
`Cc1cnc(Nc2ccc(C(=O)N3CCC(N4CCCC4)CC3)cc2)nc1-c1cc2ccccc2s1` has a remaining binding of 0.9% (ABL1 H396P phosphorylated; binding, competition with immobilised ligand; 1 µM).
`CS(=O)(=O)NCC[C@H](NC(=O)c1cncc2c1cnn2-c1ccc(F)cc1)c1ccnc(S(C)(=O)=O)c1` has a remaining binding of 93% (Tyrosine-protein kinase ABL1, phosphorylated (ABL1, Homo sapiens, UniProt P00519, E255K); binding, competition with immobilised ligand; 1 µM).
With `CN(CCCC(F)(F)F)c1nccc(-c2cnn3ncccc23)n1` the remaining binding was 100% (Tyrosine-protein kinase ABL1 (ABL1, Homo sapiens, UniProt P00519, F317I); binding; 1 µM).
`CO[C@@H](C)c1c(Nc2ccc([C@H](N(C)C(=O)C3CCS(=O)(=O)CC3)C(F)(F)F)cc2)cnc2cc(Cl)nn12` gave a remaining binding of 100% (Tyrosine-protein kinase ABL1, phosphorylated (ABL1, Homo sapiens, UniProt P00519, F317I); binding; 1 µM).
For `O=C(Nc1c[nH]nc1C(=O)NC1CCNCC1)c1cc(F)cc(F)c1`, the remaining binding was 100% (Tyrosine-protein kinase ABL1, phosphorylated (ABL1, Homo sapiens, UniProt P00519, M351T); binding, competition with immobilised ligand; 1 µM).
With `CN([C@@H]1CCc2c(CC(=O)O)c3cc(S(C)(=O)=O)ccc3n2C1)S(=O)(=O)c1ccc(F)cc1` the remaining binding was 55% (ABL1 H396P non-phosphorylated; cell-free assay, competition with immobilised ligand; 1 µM).
The remaining binding of `COc1cnc(Nc2cccc(S(N)(=O)=O)c2)nc1N1CCN(c2ccccc2)CC1` is reported as 95% (Tyrosine-protein kinase ABL1, non-phosphorylated (ABL1, Homo sapiens, UniProt P00519, F317L); binding, competition with immobilised ligand; 1 µM).
